In the library only some 1.4% were active in any assay of this set; here they are far more common.
NR1D1 modulator = modulates human Rev-erb alpha binding to DNA; activity, % at 10 µM; AID 1259318; P20393; hit rate 0.79% among 370,000; Rev-erbα–FITC-DNA binding, fluorescence polarization, 90 min;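 active means activity above about 14%, limit read from the data; passing the limit was not always enough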
NR2E3 ag-1 = human photoreceptor-specific nuclear receptor agonism; AID 602229; inhibition of corepressor binding, % at 3.98 µM; hit rate 0.35% among 360,000; CHO-S Gal4-NCOR/VP16-NR2E3 two-hybrid, luciferase; Q9Y5X4;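 active means inhibition above the mean of all tested compounds plus 3 SD, cut at about 70% in these data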;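 further: higher means lower luciferase signal from less NR2E3 corepressor binding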
NR2E3 ag-2 = NR2E3 (human) agonism; GST-NR2E3/biotin-RetCOR TR-FRET, 1536-well; AID 2300; hit rate 0.12% among 320,000; Q9Y5X4; inhibition of corepressor binding, % at 4.78 µM;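 active means percent inhibition above the cutoff of mean plus 3 SD of all tested compounds, set per screening campaign, cut at about 20% in these data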
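Material: NR2E3–RetCOR corepressor complex / Incubation: Compound–protein incubation for 5 h at 4 °C / Dosing: compound at 4.8 µM, single dose / Detection: time-resolved FRET / Benchmarks: high control biotin, low control 0.6% DMSO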
PG9 Ab binder = binds the HIV-1 gp120 antibody PG9 | TR-FRET gp120-PG9 antibody binding | inhibition, % at 6.7 µM | hit rate 0.43% among 360,000; in the data active means inhibition above about 8.5%
PG9 binder conf = PG9 antibody binding, confirmed; shares compounds with PG9 Ab binder; inhibition, % at 6.7 µM; TR-FRET PG9 antibody binding, biochemical; AID 651571; hit rate 90% among 1,500; in the data active means inhibition above about 9%
PGV04 counter = counter-screen for PG9 binders: binding control antibody PGV04 | shares compounds with PG9 Ab binder | TR-FRET PGV04 antibody-gp120 binding, biochemical | inhibition, % at 6.7 µM | hit rate 95% among 1,500; in the data active means inhibition above about 9.5%
PG9 binder DR = small molecules binding HIV-1 gp120 antibody PG9. IC50, µM. 95 tested, under 10 active. shares compounds with PG9 Ab binder. TR-FRET PG9 antibody-gp120 binding inhibition; in the data active means IC50 below about 10 µM
PGV04 DR counter = counter-screen for PG9 binders: binding to control antibody PGV04 | AID 651937 | TR-FRET binding to control antibody PGV04 | shares compounds with PG9 Ab binder | IC50, µM | hit rate 20% among 95
PG126 DR counter = counter-screen for PG9 binders: binding to control antibody PG126; TR-FRET binding to antibody PG126, counterscreen; shares compounds with PG9 Ab binder; IC50, µM; hit rate 20% among 95; AID 651939
Each line names hits and unclear results; the compound was inactive in the other large screens (follow-up assays come after a bar, where shown). Unless noted, no stated cut-off is given here; in the data, active means IC50 below about 9 µM; inactive means the rest.

O=C1/C(=C\c2cccc([N+](=O)[O-])c2O)SC(=S)N1Cc1ccccc1	none
O=C(Nc1cccc2ccccc12)c1ccc2sc([C@@H]3O[C@H](CO)[C@@H](O)[C@H]3O)nc2c1	none (no result: NR2E3 ag-2)
O=c1c2cc(F)ccc2sn1-c1ccc(F)cc1	none (no result: NR1D1 modulator, PG9 Ab binder)
CCC(=O)Nc1c(S(=O)(=O)c2ccccc2)c2nc3ccccc3nc2n1C(C)c1ccccc1 (centres undefined)	none
Cc1ccc(S(=O)(=O)Nc2nc3ccccc3nc2Nc2cccc(S(=O)(=O)N3CCCC3)c2)cc1	PG9 Ab binder 9.8 | PG9 binder conf 12.1 | PGV04 counter 13.6
COc1ccc(NC(=O)COC(=O)C2CCN(C(=O)c3ccc(Cl)cc3)CC2)c([N+](=O)[O-])c1	none (no result: NR2E3 ag-2)
COc1ccccc1C1/C(=C(\O)c2ccc3c(c2)OCCO3)C(=O)C(=O)N1Cc1cccnc1 (centres undefined)	PG9 Ab binder 13.9 | PG9 binder conf 11.9 | PGV04 counter 17.6
CCSc1nnc(NC(=O)COc2ccc3ccccc3c2)s1	PG9 Ab binder 14 | PG9 binder conf 20 | PGV04 counter 35
CC(=O)Nc1sc(C)c(C)c1C(=O)OCC(=O)NC(C)c1ccccc1 (centres undefined)	none (no result: NR2E3 ag-2)
COC(=O)c1cc2c(C)cc3ccc(C)cn3c-2c1C(=O)OC	PG9 Ab binder 11 | PG9 binder conf 17 | PGV04 counter 22
CCCCOc1ccc(C2C(C(=O)c3ccc(C)o3)=C(O)C(=O)N2CC2CCCO2)cc1 (centres undefined)	PG9 Ab binder 26 | PG9 binder conf 25 | PGV04 counter 30
Nc1ccn(C2CCCCO2)c(=O)n1 (centres undefined)	PG9 Ab binder 13.9 (no result: NR2E3 ag-2) | PG9 binder conf inactive | PGV04 counter inactive
Cc1ccc(/C=C/c2nc3ccccc3c(=O)[nH]2)cc1	PG9 Ab binder 31.2 | PG9 binder conf 39.9 | PGV04 counter 46.8
COc1ccc(NS(=O)(=O)c2cc(NC(=O)c3cccc(OCc4c(C)noc4C)c3)ccc2OC)cc1	none
Cc1cc2cc3c(cc2nc1SCC(=O)OC(C)C)OCCO3	PG9 Ab binder 17 | PG9 binder conf 23 | PGV04 counter 26
O=C1CCCN1CCCNc1ccc2nnc(CCC(=O)N3CCN(c4ccc(F)cc4)CC3)n2n1	none
Cc1cc2ccccc2nc1SCC(=O)NC1CCCC1	PG9 Ab binder 9.7 | PG9 binder conf 15 | PGV04 counter 18
COc1ccc(S(=O)(=O)NNC(=O)c2csc(-n3nc(C)cc3C(F)(F)F)n2)cc1OC	PG9 Ab binder 10 | PG9 binder conf inactive | PGV04 counter 11
CCSc1nnc(NC(=O)C(Cc2ccccc2)n2cccc2)s1 (centres undefined)	PG9 Ab binder 10 | PG9 binder conf 21 | PGV04 counter 21 | PG9 binder DR inactive | PGV04 DR counter inactive | PG126 DR counter inactive
O=C1C(=O)N(Cc2cccnc2)C(c2cccc(O)c2)/C1=C(\O)c1ccc2c(c1)OCCO2 (centres undefined)	PG9 Ab binder 9.0 | PG9 binder conf 10.5 | PGV04 counter 20.3
Cc1cc(C)nc(NS(=O)(=O)c2ccc(N/C=C\C(=O)c3ccc(Cl)cc3)cc2)n1	none
COc1cccc(-c2cc(C(=O)Nc3cnn(Cc4ccccc4C)c3)no2)c1	none
Cc1cccc(NC(=O)CSc2nc3nc4c(cc3c(=O)n2-c2ccccc2)CCCC4)c1	PG9 Ab binder 29 | PG9 binder conf 25 | PGV04 counter 39
CCC[C@H]1CC(=O)C=C(c2ccsc2)ON1C(=O)OC(C)(C)C	none (no result: NR2E3 ag-2)
O=C1C(=O)N(Cc2cccnc2)C(c2ccccn2)/C1=C(/O)c1ccc(Br)cc1 (centres undefined)	PG9 Ab binder 11.4 | PG9 binder conf 18.0 | PGV04 counter 22.7
Cn1nnnc1SCc1cccc2ccccc12	none
O=C(Nc1ccc2c(c1)OCO2)C1CCN(c2ccc(S(=O)(=O)N3CCOCC3)cc2)CC1	PG9 Ab binder 15.9 | PG9 binder conf 26.7 | PGV04 counter 25.3 | PG9 binder DR inactive | PGV04 DR counter inactive | PG126 DR counter inactive
N#Cc1c(-c2ccc(Cl)cc2)cc(-c2ccccc2)nc1SCC(=O)O	none
Cc1cc(NC(=O)CSc2nc(-c3cccs3)cc(C(F)(F)F)n2)no1	PG9 Ab binder 24.3 | PG9 binder conf 34.1 | PGV04 counter 42.5
Cc1ccc(C)c(NC(=O)CN(C)C(=O)c2cc3c(s2)CCCCC3)c1	PG9 Ab binder 11 | PG9 binder conf 16 | PGV04 counter 22
